The values that follow come from ChEMBL document CHEMBL1134319, “Synthesis and antitumor activity of novel C-7 paclitaxel ethers: discovery of BMS-184476” (J Med Chem, 2001).

One test has as its system HCT-116. As to the kind of experiment: Inhibitory activity against human colon tumor cell sensitive to paclitaxel. The format is functional, cell-based.
A short description of test [1]: Inhibition of tubulin polymerization compared paclitaxel. Format: functional. The method in brief:
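Tubulin polymerization was followed by optical density. The value is the compound concentration giving a change of 0.01 OD/h, expressed as a ratio to the paclitaxel concentration giving the same change.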

Test [2] concerns M109. As to the kind of experiment: In vivo efficacy against Madison Murine lung carcinoma M109 tumors implanted ip and the drug given ip on days 5 and 8 post implantation. The format is functional, Mus musculus. In short, it runs like this:
(§1)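 M109 tumor was implanted ip and drug given ip on days 5 and 8 after implantation. Read-out was %T/C of the analogue at its maximum tolerated dose, reported against %T/C for paclitaxel at a historically determined efficacious dose, which is not its MTD. %T/C above 125% is counted as active.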

Test [3] has as its system M109. As to the kind of experiment: In vivo efficacy against Madison Murine lung carcinoma M109 tumors implanted ip and the drug given ip on days 5 and 8 post implantation. The format is functional, Mus musculus. The method in brief: as §1
The nature of test [4]: Ratio of IC50 values of HCT116 MDR resistant cell line to HCT-116 sensitive cell line. The format is functional. The method in brief: (§2)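 IC50 was measured in the HCT-116/MDR paclitaxel-resistant human colon tumor line and in parental paclitaxel-sensitive HCT-116 cells. The ratio is resistant IC50 divided by sensitive IC50.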
Test [5] is filed under the species Mus musculus. As to the kind of experiment: Gross log cell kill activity at optimal dose of 30 units for q2dx5;26 schedule in mice infected with L2987 (Lung carcinoma) cells. The format is functional.
Test [6] can be described thus: Ratio of IC50 values of HCT116 MDR resistant cell line to HCT-116 sensitive cell line. The format is functional. The method in brief:
as §2

The species entered for test [7] is Mus musculus. Description: Gross log cell kill activity at optimal dose of 2 units for q2dx5;8 schedule in mice infected with A2780 (ovarian carcinoma) cells. The format is functional. The method in brief:
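Staged A2780 tumours in mice. Dosing was intravenous, every other day for 5 doses, starting 8 days after implantation. Optimal dose is the one below the excessively toxic dose. Activity is reported as gross log cell kill.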

Test [8] is filed under the species Mus musculus. As to the kind of experiment: %T/C at optimal dose of 30 units for q2dx5;12 schedule in mice infected with HOC79 (ovarian ca.) cells.
For test [9], the species on record is Mus musculus. Description: Number of cures/total at optimal dose of 2 units for q2dx5;8 schedule in mice infected with A2780 (ovarian carcinoma) cells; 0/8. The format is functional.
The species entered for test [10] is Mus musculus. Description: Gross log cell kill activity at optimal dose of 40 units for q2dx5;10 schedule in mice infected with HCT/pk (Colon ca.) cells. The format is functional.
The species named for test [11] is Mus musculus. Description: Number of cures/total at optimal dose of 40 units for q2dx5;10 schedule in mice infected with HCT/pk (Colon ca.) cells; 1/8. The format is functional.
The species named for test [12] is Mus musculus. Description: Number of cures/total at optimal dose of 30 units for q2dx5;12 schedule in mice infected with HOC79 (ovarian ca.) cells; 0/8. The format is functional.
For test [13], the species on record is Mus musculus. As to the kind of experiment: Number of cures/total at optimal dose of 30 units for q2dx5;26 schedule in mice infected with L2987 (Lung carcinoma) cells; 0/8. Format: functional.
For test [14], the system named is M109. As to the kind of experiment: In vivo efficacy against Madison Murine lung carcinoma M109 tumors implanted sc and the drug given iv every day x 5 beginning 4 days post implantation. The format is functional, Mus musculus. In short, it runs like this: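 Murine M109 tumor was implanted subcutaneously, a site distal to drug administration. Dosing was iv daily ×5 starting 4 days after implant. Activity was expressed as gross log cell kill (LCK) of the analogue at its maximum tolerated dose, alongside LCK for paclitaxel at a historically determined efficacious dose. An LCK of 1 is counted as active.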

`COCO[C@H]1C[C@H]2OC[C@@]2(OC(C)=O)C2[C@H](OC(=O)c3ccccc3)[C@]3(O)CC(OC(=O)[C@H](O)[C@@H](NC(=O)OCc4ccccc4)c4ccccc4)C(C)=C([C@@H](OC(C)=O)C(=O)[C@@]21C)C3(C)C` (some centres not stated) gave an IC50 in the test on HCT-116 of 1.4 nM. Moreover, the Ratio in [1] is 0.6. The Efficacy with M109 [2] is 139.

`CO[C@H]1C[C@H]2OC[C@@]2(OC(C)=O)C2[C@H](OC(=O)c3ccccc3)[C@]3(O)CC(OC(=O)[C@H](O)[C@@H](NC(=O)OC(C)(C)C)c4ccco4)C(C)=C([C@@H](OC(C)=O)C(=O)[C@@]21C)C3(C)C` (some centres not stated) came in with a half-inhibitory concentration (IC50) with HCT-116 of 1.3 nM. Further, the Ratio in test [1] was found to be 0.4; in [4] it was 1.7. Moreover, the Efficacy with M109 [3] is on record as 121.

On to `CC(=O)O[C@H]1C(=O)[C@@]2(C)[C@H]([C@H](OC(=O)c3ccccc3)[C@]3(O)C[C@H](OC(=O)[C@H](O)[C@@H](NC(=O)c4ccccc4)c4ccccc4)C(C)=C1C3(C)C)[C@]1(OC(C)=O)CO[C@@H]1C[C@@H]2O` [PACLITAXEL], for which the LCK in the test listed under Mus musculus [5] came to 1.3; in the test filed under Mus musculus [7] it was 6.1; in the test listed under Mus musculus [10], 2.8. For the same compound, the Ratio in test [6] turned out to be 200; in test [1], 1. This compound also showed a %T/C in the test filed under Mus musculus [8] of 273%. Besides, the C/T in the test filed under Mus musculus [9] is reported as 0; in the test filed under Mus musculus [11] it was 1; in the test filed under Mus musculus [12], 0; in the test filed under Mus musculus [13], 0.

`CC(=O)O[C@H]1C(=O)[C@@]2(C)C([C@H](OC(=O)c3ccccc3)[C@]3(O)CC(OC(=O)[C@H](O)[C@@H](NC(=O)OC(C)(C)C)c4ccco4)C(C)=C1C3(C)C)[C@]1(OC(C)=O)CO[C@@H]1C[C@@H]2OCOCCO` (some centres not stated): the Ratio came to 4.1 in test [6] and 0.3 in test [1]. In the test on HCT-116, the midpoint of inhibition, the IC50, lay at 1.7 nM.

Regarding `CSCO[C@H]1C[C@H]2OC[C@@]2(OC(C)=O)C2[C@H](OC(=O)c3ccccc3)[C@]3(O)CC(OC(=O)[C@H](O)[C@H](C=C(C)C)NC(=O)OC(C)(C)C)C(C)=C([C@@H](OC(C)=O)C(=O)[C@@]21C)C3(C)C` (some centres not stated), the Ratio came out at 3.3 in [6] and 1.1 in test [1]. The compound also displayed a 50% inhibitory concentration (IC50) in the test with HCT-116 of 0.7 nM. This compound gave an Efficacy in the test on M109 [2] of 109.

In the test on HCT-116, `CC(=O)O[C@H]1C(=O)[C@@]2(C)C([C@H](OC(=O)c3ccccc3)[C@]3(O)CC(OC(=O)[C@H](O)[C@@H](NC(=O)OC(C)C)c4ccco4)C(C)=C1C3(C)C)[C@]1(OC(C)=O)CO[C@@H]1C[C@@H]2OCOCCO` (some centres not stated) displayed an IC50 of 0.9 nM. Moreover, the Ratio in test [1] was found to be 0.3. The compound further returned an Efficacy in the test with M109 [2] of 145.

As to `COCO[C@H]1C[C@H]2OC[C@@]2(OC(C)=O)C2[C@H](OC(=O)c3ccccc3)[C@]3(O)CC(OC(=O)[C@H](O)[C@@H](NC(=O)OC(C)(C)C)c4ccccc4)C(C)=C([C@@H](OC(C)=O)C(=O)[C@@]21C)C3(C)C` (some centres not stated), the Ratio came out at 2 in test [6] and 0.2 in test [1]. Also, in the test with HCT-116, the IC50 was found to be 1.1 nM. This compound returned an Efficacy in the test with M109 [2] of 118.

In the test on HCT-116, `COCO[C@H]1C[C@H]2OC[C@@]2(OC(C)=O)C2[C@H](OC(=O)c3ccccc3)[C@]3(O)CC(OC(=O)[C@H](O)[C@@H](NC(=O)c4ccccc4)c4ccco4)C(C)=C([C@@H](OC(C)=O)C(=O)[C@@]21C)C3(C)C` (some centres not stated) came in with an IC50 of 2.1 nM. In addition, the Ratio in [1] was 2.3. The compound also yielded an Efficacy in the test with M109 [3] of 115.

`CSCO[C@H]1C[C@H]2OC[C@@]2(OC(C)=O)C2[C@H](OC(=O)c3ccccc3)[C@]3(O)CC(OC(=O)[C@H](O)[C@@H](NC(=O)c4ccccc4)c4ccco4)C(C)=C([C@@H](OC(C)=O)C(=O)[C@@]21C)C3(C)C` (some centres not stated) gave an IC50 in the test with HCT-116 of 0.6 nM. In addition, in [1], the Ratio amounted to 1. The Efficacy in the test on M109 [14] turned out to be 1.1; with M109 [2] it was 191.

In turn, `COCCOCO[C@H]1C[C@H]2OC[C@@]2(OC(C)=O)C2[C@H](OC(=O)c3ccccc3)[C@]3(O)CC(OC(=O)[C@H](O)[C@@H](NC(=O)c4ccccc4)c4ccccc4)C(C)=C([C@@H](OC(C)=O)C(=O)[C@@]21C)C3(C)C` (some centres not stated) came in with a half-maximal inhibitory concentration (IC50) with HCT-116 of 0.9 nM. The Ratio in [1] worked out at 1.1. Moreover, the Efficacy with M109 [2] was 132.

In the case of `CCCCOC(=O)N[C@@H](c1ccccc1)[C@@H](O)C(=O)OC1C[C@@]2(O)[C@@H](OC(=O)c3ccccc3)C3[C@](C)(C(=O)[C@H](OC(C)=O)C(=C1C)C2(C)C)[C@@H](OCSC)C[C@H]1OC[C@@]31OC(C)=O` (some centres not stated), the IC50 with HCT-116 stood at 1.2 nM. Also, in [1], the Ratio was 0.6. Besides, the Efficacy in the test on M109 [14] is 0.2; with M109 [2], 177.

`CSCO[C@H]1C[C@H]2OC[C@@]2(OC(C)=O)C2[C@H](OC(=O)c3ccccc3)[C@]3(O)CC(OC(=O)[C@H](O)[C@@H](NC(=O)OC(C)C)c4ccccc4)C(C)=C([C@@H](OC(C)=O)C(=O)[C@@]21C)C3(C)C` (some centres not stated): in the test with HCT-116, the IC50 came to 1.7 nM. The Ratio in [1] came to 1.6. The Efficacy is given as 0.5 with M109 [14] and 191 in the test on M109 [2].

The compound `CCOCO[C@H]1C[C@H]2OC[C@@]2(OC(C)=O)C2[C@H](OC(=O)c3ccccc3)[C@]3(O)CC(OC(=O)[C@H](O)[C@@H](NC(=O)c4ccccc4)c4ccccc4)C(C)=C([C@@H](OC(C)=O)C(=O)[C@@]21C)C3(C)C` (some centres not stated) returned an IC50 in the test on HCT-116 of 2.2 nM. The Ratio in test [1] stood at 0.6. In the test on M109 [2], this compound gave an Efficacy of 132.

`CC(=O)O[C@H]1C(=O)[C@@]2(C)C([C@H](OC(=O)c3ccccc3)[C@]3(O)CC(OC(=O)[C@H](O)[C@@H](NC(=O)c4ccccc4)c4ccccc4)C(C)=C1C3(C)C)[C@]1(OC(C)=O)CO[C@@H]1C[C@@H]2OCOCCO` (some centres not stated) returned an IC50 in the test with HCT-116 of 1.1 nM. The Ratio in [1] was 1. Also, the Efficacy is reported as 0.9 in the test with M109 [14] and 238 with M109 [2].

For `COCO[C@H]1C[C@H]2OC[C@@]2(OC(C)=O)C2[C@H](OC(=O)c3ccccc3)[C@]3(O)CC(OC(=O)[C@H](O)[C@@H](NC(=O)OC(C)(C)C)c4ccco4)C(C)=C([C@@H](OC(C)=O)C(=O)[C@@]21C)C3(C)C` (some centres not stated), the Ratio in test [6] was found to be 5.6; in test [1], 0.4. In the test with HCT-116, this compound registered a 50% inhibitory concentration (IC50) of 1.3 nM. For the same compound, the Efficacy with M109 [2] is given as 118.

As for `CC(=O)O[C@H]1C(=O)[C@@]2(C)C([C@H](OC(=O)c3ccccc3)[C@]3(O)CC(OC(=O)[C@H](O)[C@@H](NC(=O)OC(C)(C)C)c4ccccc4)C(C)=C1C3(C)C)[C@]1(OC(C)=O)CO[C@@H]1C[C@@H]2OCOCCO` (some centres not stated), the Ratio in [6] came out at 0.7; in test [1], 1.6. In the test on HCT-116, this compound returned a half-maximal inhibitory concentration (IC50) of 1.1 nM. In addition, the Efficacy in the test with M109 [2] was determined as 136.

For the compound `CSCO[C@H]1C[C@H]2OC[C@@]2(OC(C)=O)C2[C@H](OC(=O)c3ccccc3)[C@]3(O)CC(OC(=O)[C@H](O)[C@@H](NC(=O)OC(C)(C)C)c4ccco4)C(C)=C([C@@H](OC(C)=O)C(=O)[C@@]21C)C3(C)C` (some centres not stated), the Ratio in test [6] was determined as 1; in [1], 1.6. This compound registered an IC50 with HCT-116 of 1.7 nM. For the same compound, the Efficacy in the test with M109 [2] worked out at 104.

`COCO[C@H]1C[C@H]2OC[C@@]2(OC(C)=O)C2[C@H](OC(=O)c3ccccc3)[C@]3(O)CC(OC(=O)[C@H](O)[C@@H](NC(=O)c4ccccc4)c4ccccc4)C(C)=C([C@@H](OC(C)=O)C(=O)[C@@]21C)C3(C)C` (some centres not stated): the figures for the Ratio in test [6] and in test [1] were 10 and 0.5, respectively. The IC50 with HCT-116 is 1.4 nM. In addition, the Efficacy with M109 [2] was determined as 192.
